This note sets out measurements from ChEMBL document CHEMBL1148351, “Probing the pharmacophore for allosteric ligands of muscarinic M2 receptors: SAR and QSAR studies in a series of bisquaternary salts of caracurine V and related ring systems” (J Med Chem, 2004).

Each structure is given as a SMILES string.

The target of experiment [1] is T1, Muscarinic acetylcholine receptor M2 (Sus scrofa) (UniProt P06199).
T1 sequence (whole entry): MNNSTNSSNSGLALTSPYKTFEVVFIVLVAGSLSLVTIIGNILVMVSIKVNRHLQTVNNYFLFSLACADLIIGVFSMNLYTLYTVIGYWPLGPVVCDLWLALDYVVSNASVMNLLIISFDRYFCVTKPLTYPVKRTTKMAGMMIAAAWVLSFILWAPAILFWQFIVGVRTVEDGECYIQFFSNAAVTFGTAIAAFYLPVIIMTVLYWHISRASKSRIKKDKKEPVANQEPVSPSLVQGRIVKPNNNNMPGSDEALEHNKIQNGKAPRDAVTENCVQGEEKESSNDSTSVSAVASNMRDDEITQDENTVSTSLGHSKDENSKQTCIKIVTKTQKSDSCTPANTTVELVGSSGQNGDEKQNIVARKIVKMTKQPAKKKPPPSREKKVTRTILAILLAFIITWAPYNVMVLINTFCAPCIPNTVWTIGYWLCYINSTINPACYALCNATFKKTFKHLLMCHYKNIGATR
The experiment can be described thus: Concentration for half maximal inhibition of [3H]NMS dissociation from muscarinic acetylcholine receptor M2 in porcine heart ventricles. The method in brief: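 Porcine cardiac homogenates, 0.2 nM [3H]NMS in 4 mM Na2HPO4/1 mM KH2PO4 pH 7.4, 23 °C; preincubated 30 min, then dissociation started with 1 μM atropine with or without modulator. Specific binding sampled over 120 min (complete) or at t=0 and 10 min (two-point). Apparent k-1 expressed as % control; four-parameter logistic fit gives EC0.5,diss. Two to four experiments; nonspecific defined by 10^-6 M atropine; filtration, scintillation counting.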

Experiment [2] concerns the target T1, Muscarinic acetylcholine receptor M2 (Sus scrofa). The experiment can be described thus: Equilibrium binding to muscarinic acetylcholine receptor M2 using [3H]NMS in porcine heart ventricles.

In experiment [1], `Brc1ccc(C[N+]23CC[C@@]45c6ccccc6N6[C@@H]7OCC=C8C[N+]9(Cc%10ccc(Br)cc%10)CC[C@]%10%11c%12ccccc%12N([C@@H]%12OCC=C(C2)[C@H](C[C@@H]43)[C@@H]%12[C@H]65)[C@H]%10[C@H]7[C@H]8C[C@@H]%119)cc1` (some centres not stated) registered a pEC0.5 of 6.29. Also, the [3H]NMS equilibrium binding (%) in experiment [2] was found to be 113%. The matching figures for `COc1ccc(C[N+]23CC[C@@]45c6ccccc6N6[C@@H]7OCC=C8C[N+]9(Cc%10ccc(OC)cc%10)CC[C@]%10%11c%12ccccc%12N([C@@H]%12OCC=C(C2)[C@H](C[C@@H]43)[C@@H]%12[C@H]65)[C@H]%10[C@H]7[C@H]8C[C@@H]%119)cc1` (some centres not stated): 5.95 and 70.4%. The matching figures for `O=C(C[N+]12CC[C@@]34c5ccccc5N5[C@@H]6OCC=C7C[N+]8(CC(=O)c9ccccc9)CC[C@]9%10c%11ccccc%11N([C@@H]%11OCC=C(C1)[C@H](C[C@@H]32)[C@@H]%11[C@H]54)[C@H]9[C@H]6[C@H]7C[C@@H]%108)c1ccccc1` (some centres not stated): 5.49 and 6.1%. The matching figures for `O=C1c2ccccc2C(=O)N1CCC[N@+]12CCC34c5ccccc5N5C6OCC=C7C[N@+]8(CCCN9C(=O)c%10ccccc%10C9=O)CCC9%10c%11ccccc%11N(C%11OCC=C(C1)C(CC32)C%11C54)C9C6C7CC%108` (some centres not stated): 6.43 and 88.4%. Consider `C/C=C/C[N@+]12CCC34c5ccccc5N5C6OCC=C7C[N@+]8(C/C=C/C)CCC9%10c%11ccccc%11N(C%11OCC=C(C1)C(CC32)C%11C54)C9C6C7CC%108` (some centres not stated), for which, in experiment [1], the pEC0.5 was 7.14. This compound showed a [3H]NMS equilibrium binding (%) in experiment [2] of 100%. The matching figures for `C1=C2C[N@+]3(CC4CC4)CCC45c6ccccc6N6C7OCC=C8C[N@+]9(CC%10CC%10)CCC%10%11c%12ccccc%12N(C(OC1)C(C2CC43)C65)C%10C7C8CC%119` (some centres not stated): 7.86 and 110%.

The compound `C1=C2C[N+]3(CC4CO4)CC[C@@]45c6ccccc6N6[C@@H]7OCC=C8C[N+]9(CC%10CO%10)CC[C@]%10%11c%12ccccc%12N([C@H](OC1)[C@H](C2C[C@@H]43)[C@H]65)[C@H]%10[C@H]7[C@H]8C[C@@H]%119` (some centres not stated) returned a pEC0.5 in experiment [1] of 7.19. In experiment [2], this compound gave a [3H]NMS equilibrium binding (%) of 110%. For the compound `COc1ccc(C[N+]23CC[C@@]45c6ccccc6N6[C@@H]7OCC=C8C[N+]9(Cc%10ccc(OC)c(OC)c%10)CC[C@]%10%11c%12ccccc%12N([C@@H]%12OCC=C(C2)[C@H](C[C@@H]43)C%12[C@H]65)[C@H]%10[C@H]7[C@H]8C[C@@H]%119)cc1OC` (some centres not stated), the pEC0.5 in experiment [1] is 6.47. For the same compound, the [3H]NMS equilibrium binding (%) in experiment [2] is 100%. The matching figures for `C=CC[N+]12CC[C@@]34c5ccccc5N5[C@@H]6OCC=C7CN8CC[C@]9%10c%11ccccc%11N([C@@H]%11OCC=C(C1)[C@H](C[C@@H]32)[C@@H]%11[C@H]54)[C@H]9[C@H]6[C@H]7C[C@H]8%10` (some centres not stated): 7.74 and 81.4%. The compound `C#CC[N@+]12CCC34c5ccccc5N5C6OCC=C7C[N@+]8(CC#C)CCC9%10c%11ccccc%11N(C%11OCC=C(C1)C(CC32)C%11C54)C9C6C7CC%108` (some centres not stated) gave a pEC0.5 in experiment [1] of 8.36. The [3H]NMS equilibrium binding (%) in experiment [2] is 105%.

`C=CC[N+]12CC[C@]34c5cc(OC)c(OC)cc5N5C3[C@@H]3[C@@H](OCC=C(C1)[C@@H]3C[C@@H]42)N1c2cc(OC)c(OC)cc2[C@@]23CC[N+]4(CC=C)CC6=CCO[C@@H]5[C@@H](C12)[C@H]6C[C@@H]34` (some centres not stated) yielded a pEC0.5 in experiment [1] of 6.69. For `O=[N+]([O-])c1ccc(C[N+]23CC[C@@]45c6ccccc6N6[C@@H]7OCC=C8C[N+]9(Cc%10ccc([N+](=O)[O-])cc%10)CC[C@]%10%11c%12ccccc%12N([C@@H]%12OCC=C(C2)[C@H](C[C@@H]43)C%12[C@H]65)[C@H]%10[C@H]7[C@H]8C[C@@H]%119)cc1` (some centres not stated), the pEC0.5 in experiment [1] stood at 6.47. For the same compound, the [3H]NMS equilibrium binding (%) in experiment [2] was 99.8%. The matching figures for `OC/C=C1\C[N+]2(C3C=CCCC3)CCC34c5ccccc5N5/C=C6/C7CC8C9(CC[N+]8(C8C=CCCC8)C/C7=C/CO)c7ccccc7N(/C=C(/C1CC32)C54)C69` (configuration not stated): 8.07 and 118%.

`C=CC[N+]12CC[C@@]34c5ccccc5N5[C@@H]6OCC=C7C[N+]8(CC=C)CC[C@]9%10c%11ccccc%11N([C@@H]%11OCC=C(C1)[C@H](C[C@@H]32)[C@@H]%11[C@H]54)[C@H]9[C@H]6[C@H]7C[C@@H]%108` (some centres not stated) displayed a pEC0.5 in experiment [1] of 7.95. The compound also registered a [3H]NMS equilibrium binding (%) in experiment [2] of 109%.

`C[N+]12CC[C@@]34c5ccccc5N5[C@@H]6OCC[C@@H]7C[N+]8(C)CC[C@]9%10c%11ccccc%11N([C@@H]%11OCC[C@H](C1)[C@H](C[C@@H]32)C%11[C@H]54)[C@H]9[C@H]6[C@H]7C[C@@H]%108` (some centres not stated) came in with a pEC0.5 in experiment [1] of 8.44. In addition, in experiment [2], the [3H]NMS equilibrium binding (%) is 104%.

The compound `CC#CC[N@+]12CCC34c5ccccc5N5C6OCC=C7C[N@+]8(CC#CC)CCC9%10c%11ccccc%11N(C%11OCC=C(C1)C(CC32)C%11C54)C9C6C7CC%108` (some centres not stated) showed a pEC0.5 in experiment [1] of 7.36. The [3H]NMS equilibrium binding (%) in experiment [2] turned out to be 103%. The matching figures for `N#CC[N+]12CC[C@@]34c5ccccc5N5[C@@H]6OCC=C7C[N+]8(CC#N)CC[C@]9%10c%11ccccc%11N([C@@H]%11OCC=C(C1)[C@H](C[C@@H]32)C%11[C@H]54)[C@H]9[C@H]6[C@H]7C[C@@H]%108` (some centres not stated): 6.69 and 85.3%. For the compound `C=CC[N@@+]12CC[C@@]34c5ccccc5N5/C=C6/[C@H]7C[C@H]8[C@@]9(CC[N@@+]8(CC=C)C/C7=C/CO)c7ccccc7N(/C=C(/[C@@H](C[C@@H]31)/C(=C\CO)C2)[C@H]54)[C@@H]69`, in experiment [1], the pEC0.5 was 8.65. In experiment [2], the [3H]NMS equilibrium binding (%) amounted to 116%. The matching figures for `C1=C2CN3CC[C@]45c6ccccc6N6[C@@H]7OCC=C8CN9CC[C@]%10%11c%12ccccc%12N([C@H](OC1)[C@@H]([C@H]64)[C@H]2C[C@H]35)[C@H]%10[C@H]7[C@H]8C[C@H]9%11`: 6.36 and 95.8%. The compound `NC(=O)C[N+]12CC[C@@]34c5ccccc5N5[C@@H]6OCC=C7C[N+]8(CC(N)=O)CC[C@]9%10c%11ccccc%11N([C@@H]%11OCC=C(C1)[C@H](C[C@@H]32)[C@@H]%11[C@H]54)[C@H]9[C@H]6[C@H]7C[C@@H]%108` (some centres not stated) came in with a pEC0.5 in experiment [1] of 6.65. In experiment [2], the [3H]NMS equilibrium binding (%) is 87.8%.

`FC(F)(F)c1ccc(C[N+]23CC[C@@]45c6ccccc6N6[C@@H]7OCC=C8C[N+]9(Cc%10ccc(C(F)(F)F)cc%10)CC[C@]%10%11c%12ccccc%12N([C@@H]%12OCC=C(C2)[C@H](C[C@@H]43)[C@@H]%12[C@H]65)[C@H]%10[C@H]7[C@H]8C[C@@H]%119)cc1` (some centres not stated) had a pEC0.5 in experiment [1] of 5.76. The compound further gave a [3H]NMS equilibrium binding (%) in experiment [2] of 87%. The matching figures for `C1=CC([N@+]23CCC45c6ccccc6N6C7OCC=C8C[N@+]9(C%10C=CCCC%10)CCC%10%11c%12ccccc%12N(C%12OCC=C(C2)C(CC43)C%12C65)C%10C7C8CC%119)CCC1` (some centres not stated): 7.7 and 109%. Turning to `C[N+]12CCC34c5ccccc5N5/C=C6/C7CC8C9(CC[N+]8(C)C/C7=C/CO)c7ccccc7N(/C=C(/C(CC31)/C(=C/CO)C2)C54)C69` (configuration not stated), the pEC0.5 in experiment [1] amounted to 7.87. The compound also returned a [3H]NMS equilibrium binding (%) in experiment [2] of 119%. In turn, `Fc1c(F)c(F)c(C[N@+]23CCC45c6ccccc6N6C7OCC=C8C[N@+]9(Cc%10c(F)c(F)c(F)c(F)c%10F)CCC%10%11c%12ccccc%12N(C%12OCC=C(C2)C(CC43)C%12C65)C%10C7C8CC%119)c(F)c1F` (some centres not stated) gave a pEC0.5 in experiment [1] of 7.27. In experiment [2], this compound showed a [3H]NMS equilibrium binding (%) of 111%.

`C[N+]12CC[C@@]34c5ccccc5N5[C@@H]6OCC=C7C[N+]8(C)CC[C@]9%10c%11ccccc%11N([C@@H]%11OCC=C(C1)[C@H](C[C@@H]32)[C@@H]%11[C@H]54)[C@H]9[C@H]6[C@H]7C[C@@H]%108` (some centres not stated): in experiment [1], the pEC0.5 came to 8.09. Further, in experiment [2], the [3H]NMS equilibrium binding (%) was 115%.

`C1=C2C[N@+]3(Cc4ccccc4)CCC45c6ccccc6N6C7OCC=C8C[N@+]9(Cc%10ccccc%10)CCC%10%11c%12ccccc%12N(C(OC1)C(C2CC43)C65)C%10C7C8CC%119` (some centres not stated) had a pEC0.5 in experiment [1] of 7.12. In addition, the [3H]NMS equilibrium binding (%) in experiment [2] was 86.4%. The matching figures for `C1=C2C[N@+]3(Cc4ccc5ccccc5c4)CCC45c6ccccc6N6C7OCC=C8C[N@+]9(Cc%10ccc%11ccccc%11c%10)CCC%10%11c%12ccccc%12N(C(OC1)C(C2CC43)C65)C%10C7C8CC%119` (some centres not stated): 5.82 and 89%. The matching figures for `C=CC[N+]12CC[C@@]34c5ccccc5N5/C=C6\C7N(c8ccccc8[C@@]78CC[N+]7(CC=C)C/C(=C/CO)[C@@H]6C[C@@H]87)[C@@H]6OCC=C(C1)[C@H](C[C@@H]32)C6C54` (some centres not stated): 8.57 and 119%. For `C[N@@+]12CC[C@@]34c5ccccc5N5/C=C6/[C@H]7C[C@H]8[C@@]9(CC[N@@+]8(C)C/C7=C/CO)c7ccccc7N(/C=C(/[C@@H](C[C@@H]31)/C(=C\CO)C2)[C@H]54)[C@@H]69`, the pEC0.5 in experiment [1] was found to be 7.02. In experiment [2], this compound had a [3H]NMS equilibrium binding (%) of 104%.
